Screening data as filed in PubChem.
An excerpt weighted towards active compounds, which were near 1.9% of everything screened.
ARFGAP1 inh: rat ARFGAP1 inhibition; Q62848; Arfgap1-stimulated ARF1 GTP hydrolysis, GDP FP detection; inhibition, % at 16.5 µM; hit rate 0.26% among 360,000; AID 651572;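 active means inhibition above a per-plate limit, mean inhibition of low control wells plus 3 SD, cut at about 25% in these data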;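 further: 0% = DMSO wells with enzyme and 100% = wells lacking Arfgap1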
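Material – truncated rat Arfgap1 GAP domain · Buffer or medium – HEPES-based buffer, pH 7.5 · Reagent – human ARF1(Δ1-17)-GTP substrate · Dosing – 16.5 µM single point, 1.26% DMSO · Schedule – GTP hydrolysis reaction 2 h at 25 °C · Technique – GDP detection by fluorescence polarization · Benchmarks – No-Arfgap1 wells (100%) versus DMSO full-reaction wells (0%) · Repeats – single replicate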
PLC-gamma1 inh: inhibitors of human phospholipase C gamma1 | hit rate 0.84% among 370,000 | purified PLC-gamma1, fluorogenic substrate, fluorescence | AID 720700 | inhibition, % at 12.2 µM; in the data active means inhibition above about 9.5%
Target sequence (P19174 whole entry, looked up): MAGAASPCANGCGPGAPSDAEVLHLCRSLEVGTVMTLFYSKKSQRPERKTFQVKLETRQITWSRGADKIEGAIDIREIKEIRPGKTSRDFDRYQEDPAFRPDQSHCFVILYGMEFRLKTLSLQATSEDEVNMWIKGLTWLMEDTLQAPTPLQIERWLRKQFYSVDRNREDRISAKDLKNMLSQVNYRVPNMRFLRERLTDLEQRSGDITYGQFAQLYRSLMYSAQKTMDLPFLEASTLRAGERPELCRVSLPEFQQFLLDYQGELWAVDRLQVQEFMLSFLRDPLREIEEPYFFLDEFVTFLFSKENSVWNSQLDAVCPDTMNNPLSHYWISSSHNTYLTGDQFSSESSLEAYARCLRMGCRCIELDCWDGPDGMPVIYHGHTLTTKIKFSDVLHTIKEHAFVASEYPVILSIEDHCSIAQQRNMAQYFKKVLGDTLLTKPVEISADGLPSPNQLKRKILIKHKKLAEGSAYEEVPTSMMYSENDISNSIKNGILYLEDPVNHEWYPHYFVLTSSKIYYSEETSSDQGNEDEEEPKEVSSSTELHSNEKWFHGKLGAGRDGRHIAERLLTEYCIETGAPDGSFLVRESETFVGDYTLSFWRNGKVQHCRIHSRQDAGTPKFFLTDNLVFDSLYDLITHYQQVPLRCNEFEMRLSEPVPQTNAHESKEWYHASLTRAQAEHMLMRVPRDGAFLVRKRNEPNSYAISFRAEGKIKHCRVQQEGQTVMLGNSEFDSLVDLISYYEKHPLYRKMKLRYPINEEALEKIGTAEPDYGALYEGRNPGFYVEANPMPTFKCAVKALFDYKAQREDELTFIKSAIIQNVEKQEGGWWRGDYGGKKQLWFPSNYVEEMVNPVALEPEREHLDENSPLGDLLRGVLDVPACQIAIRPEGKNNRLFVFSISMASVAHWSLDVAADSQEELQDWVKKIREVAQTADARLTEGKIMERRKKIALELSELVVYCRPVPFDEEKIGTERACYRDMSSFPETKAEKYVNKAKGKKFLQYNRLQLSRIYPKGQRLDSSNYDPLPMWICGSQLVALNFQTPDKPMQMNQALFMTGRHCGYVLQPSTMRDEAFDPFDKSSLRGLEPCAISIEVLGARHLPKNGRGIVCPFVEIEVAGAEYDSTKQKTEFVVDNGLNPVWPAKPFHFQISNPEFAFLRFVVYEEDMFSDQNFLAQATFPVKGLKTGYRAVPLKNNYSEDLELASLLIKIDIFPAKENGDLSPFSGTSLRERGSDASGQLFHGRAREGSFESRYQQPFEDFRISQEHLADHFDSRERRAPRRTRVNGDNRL
ASAP1 inh: blocks human ASAP1-stimulated Arf1 GTP hydrolysis. Q9ULH1. GDP FP detection. inhibition, % at 16.5 µM. hit rate 0.19% among 360,000; in the data active means inhibition above about 25%;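 further: 0% = vehicle with enzyme and substrate and 100% = no enzyme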
sPLA2-III inh: Inhibits HGIII-sPLA2 liposome hydrolysis, primary screen | Q9NZ20 | QFRET BODIPY PC-A2 liposome hydrolysis, fluorescence | inhibition, % at 12.2 µM | hit rate 0.56% among 370,000 | AID 743126;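 active means inhibition above mean plus 3 SD of compounds lying within the high and low control bounds, cut at about 19% in these data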;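 further: 0% = median of test compound wells and 100% = no enzyme DMSO wells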
PLC-beta3 inh: blocks human PLC-beta3 enzyme activity; Q01970; Purified PLC-beta3, fluorogenic substrate, fluorescence; inhibition, % at 12.2 µM; hit rate 0.18% among 370,000; in the data active means inhibition above about 11%;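 further: 0% = median of compound wells on plate and 100% = full blocker control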
hGIII sPLA2 conf: human GIII-sPLA2 inhibition, confirmation; shares compounds with sPLA2-III inh; recombinant hGIII-sPLA2, BODIPY PC-A2 QFRET fluorescence; inhibition, % at 12.2 µM; hit rate 34% among 2,000; AID 743280;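 active means mean inhibition across triplicates above the hit cutoff set in the earlier primary screen, cut at about 19% in these data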;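 further: 0% = enzyme with DMSO and 100% = DMSO wells lacking enzyme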
535nm interf: 535nm fluorescence interference, HGIII-sPLA2 counter-screen; shares compounds with sPLA2-III inh; BODIPY FL product fluorescence interference, QFRET; inhibition, % at 12.2 µM; hit rate 8.5% among 2,000; AID 743282;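 active means average inhibition above the solvent-only control mean plus 3 SD, cut at about 6% in these data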;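 further: 0% = DMSO with substrate plus product and 100% = DMSO with substrate alone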
BODIPY interf DR: 535nm optical interference dose response, HGIII-sPLA2 counter-screen; 240 tested, under 10 active; AID 743455; BODIPY FL product fluorescence interference, cell-free; shares compounds with sPLA2-III inh; IC50, µM;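 active means IC50 at or below 10 µM; inactive means IC50 above 10 µM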
* marks the source's active call; other numbers are inactive results; i = inactive; · = no result given.

SMILES	ARFGAP1 inh	PLC-gamma1 inh	ASAP1 inh	sPLA2-III inh	PLC-beta3 inh	hGIII sPLA2 conf	535nm interf	others
COC(=O)c1cccc(/C=N/NC(N)=S)c1O	-11	-256	-16	21*	-364	20*	-1
O=C1c2ccccc2C(=O)c2c(Nc3ccc(CCO)cc3)ccc(O)c21	-3	3	0	21*	2	48*	3	BODIPY interf DR=>122
Cc1cccc(-n2c3nc(=O)[nH]c(=O)c-3cc3cc([N+](=O)[O-])ccc32)c1	0	-3	-4	25*	-2	20*	6.6*
O=C(CSc1nc2ccccc2s1)NNC(=S)Nc1ccc(Br)cc1	2	1	-9	23*	-10	3	0
O=C(O)c1ccccc1/C=N/NC(=O)C1CCCCC1	-17	5	12	1	-3	·	·
CC(C)(Oc1ccc(Cl)cc1)C(=O)NC1CC1	16	-1	-4	21*	-7	-3	-2
Oc1c(N=Nc2ccc(F)cc2)ccc2ccccc12	-1	1	-7	5	-7	·	·
CCC(=O)N1CCc2cc(Br)c(S(=O)(=O)NCc3ccccc3OC)cc21	·	-2	·	5	0	·	·
Cc1ccc(/C=N/NC(=O)c2ccc3nc[nH]c3c2)o1	15	1	0	21*	-8	2	-2
Clc1ccccc1Cn1ccc2ccc(-c3ccc4ccn(Cc5ccccc5Cl)c4c3)cc21	·	-52	·	6	-74	·	·
Cc1ccc(C)c(-n2cc[nH]c2=S)c1	-14	2	-17	20*	0	8	-5
C#CCNC(=O)C[C@H]1C[C@@]2(C(=O)OC)C(=C[C@H](C(C)(C)C)O[C@@H]2C)N(Cc2ccco2)C1=O	·	-2	·	-2	-2	·	·
CCO[C@H]1OC(C(=O)O)=C[C@@H](c2ccc3c(c2)OCO3)[C@@H]1CCCO	-9	1	-7	-16	1	·	·
CC(C)C[C@@H]1COc2cc(Br)ccc2S(=O)(=O)N1Cc1cn(CCC2OCCCO2)nn1	·	5	·	23*	-6	0	-29
CCCCNC(=O)c1cccnc1SCC(=O)Nc1ccccc1OC	-16	-4	3	7	-3	·	·
Cc1nc(SCC(=O)N2CCOCC2)c2c(=O)n(C)c(=O)n(C)c2n1	5	2	4	21*	-6	11	-2
CC(=O)Nc1ccccc1NC(=O)C/C(C)=N/NC(=O)c1ccc([N+](=O)[O-])c(Cl)c1	-9	1	-3	-6	-47	·	·
COc1cc(C(=O)NNC(=S)NC(=O)c2ccccc2C)cc(OC)c1OC	-1	3	4	26*	0	25*	-13
COC(=O)[C@H]1C[C@@]2(n3ccc4ccccc43)c3ccccc3N(S(=O)(=O)c3ccccc3)[C@H]2N1	·	1	·	-6	2	·	·
COc1ccc(C(=O)NNC(=S)NC(=O)C(C)(C)C)cc1	-7	4	8	23*	-5	19*	-10
CC(C)(C)c1ccccc1NC(=O)Nc1nc(C(N)c2ccccc2Cl)cs1 (stereo not given)	-8	7	16	20*	-1	10	-3
CN(C)c1ccc(-c2nc3ncc(Cl)cc3[nH]2)cc1	·	i	·	10	i	·	·
Cc1ccc(Cn2cc(CN(C(C)(C)C)S(=O)(=O)c3ccc(F)cc3Br)nn2)cc1	·	8	·	14	0	·	·
COc1cc(C(=O)NNC(=S)NC(=O)c2ccc3c(c2)OCO3)cc(OC)c1OC	-4	2	-5	24*	-3	37*	-16	BODIPY interf DR=>122
O=C(O)c1ccccc1N=Nc1ccc(O)cc1	-6	6	0	3	9	·	·
SMILES	ARFGAP1 inh	PLC-gamma1 inh	ASAP1 inh	sPLA2-III inh	PLC-beta3 inh	hGIII sPLA2 conf	535nm interf	others
COc1ccc(/C=C/S(=O)(=O)NC2CCCC2)c(CNC(=O)OC(C)(C)C)c1	·	0	·	-6	1	·	·
O=C(O)CCN1C(=O)c2ccccc2Sc2ncccc21	10	1	6	23*	-4	0	-2
COc1cc(C=NN2CCN(C(c3ccccc3)c3ccccc3)CC2)cc(OC)c1OC(C)=O	·	2	·	4	1	·	·
C[C@@H](/C=C/C(=O)OC(C)(C)C)Sc1ccc(C(C)(C)C)cc1	·	1	·	7	2	·	·
O=C(OCCN1CCN(C2CN(Cc3cn(Cc4ccccc4F)nn3)S(=O)(=O)C2)CC1)c1cc2ccccc2o1 (stereo not given)	·	1	·	0	1	·	·
CCOC(=O)NC(NC(=S)Nc1ccc(OCC)cc1)C(Cl)(Cl)Cl (stereo not given)	8	2	10	24*	0	9	-5
CCOC(=O)c1cc(N)cc([N+](=O)[O-])c1	9	4	6	23*	1	3	-4
CCOc1ccccc1OCC(=O)OCc1csc(CC(=O)Nc2ccccc2C)n1	2	1	-1	-46	-6	·	·
Cc1ccc(N=Nc2ccc3ccccc3c2O)cc1	9	-2	-14	20*	-2	30*	8.3*
COc1ccc2c(c1)N[C@@](CCN1C(=O)c3ccccc3C1=O)(c1[nH]c3ccccc3c1CCN1C(=O)c3ccccc3C1=O)C2=O	·	3	·	1	2	·	·
CCN(CC)c1ccc(NC(=O)C2=CC=CN3CCS(=O)(=O)N=C23)cc1	-10	-2	4	21*	-10	8	1
Cc1cc(C(=O)NNC(=S)NC(C)c2ccccc2)c2ccccc2n1 (stereo not given)	11	-12	-1	24*	-17	29*	-7	BODIPY interf DR=>122
COCCCNC(=O)C[C@H]1C[C@@]2(C(=O)OC)C(=C[C@H](COCc3ccccc3)O[C@@H]2C)N(Cc2ccc3c(c2)OCO3)C1=O	3	0	-8	3	5	·	·
CC1CCN(c2c(NCc3ccc(C(=O)NCc4ccco4)cc3)c(=O)c2=O)CC1	3	0	-9	2	3	·	·
CCCCC(=O)NC(c1ccc(N(C)C)cc1)c1ccc2cccnc2c1O (stereo not given)	5	-4	-4	38*	-5	26*	-7
Cc1nnc(N/N=C/c2ccc(Br)cc2)n1N	6	6	-4	-7	1	·	·
NC(c1csc(Nc2ncccn2)n1)C1CCCCC1 (stereo not given)	-1	0	-23	23*	0	3	-13
Cn1c(N)c(C(=O)COC(=O)c2ccccn2)c(=O)n(C)c1=O	8	0	9	3	-1	·	·
COC(=O)C1CN(Cc2cn(Cc3ccc(C)cc3)nn2)CCS(=O)(=O)N1Cc1ccc(C)cc1 (stereo not given)	·	8	·	4	3	·	·
